These results are taken from ChEMBL document CHEMBL2424572 (J Med Chem, 2013).

One data set addresses Collagenase 3 (Homo sapiens, UniProt P45452). Put plainly: Inhibition of MMP-13 (unknown origin) using 7-methoxycoumarin-4-yl)acetyl-Pro-Leu-Gly-Leu-(3-(2,4-dinitrophenyl)-L-2,3-diamino-propionyl)Ala-Arg-NH2 as substrate preincubated for 30 mins followed by substrate addition by fluorescence assay. The procedure, abridged: (§1)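 Activated MMP (2 nM) preincubated with inhibitor (10 pM to 1 mM) in 50 mM Tris-HCl pH 7.5, 0.2 M NaCl, 5 mM CaCl2, 20 μM ZnSO4, 0.05% Brij 35, 37 °C for 30 min.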

In the next data set the target is Neutrophil collagenase (Homo sapiens, UniProt P22894). Put plainly: Inhibition of MMP-8 (unknown origin) using 7-methoxycoumarin-4-yl)acetyl-Pro-Leu-Gly-Leu-(3-(2,4-dinitrophenyl)-L-2,3-diamino-propionyl)Ala-Arg-NH2 as substrate preincubated for 30 mins followed by substrate addition by fluorescence assay. The procedure, abridged:
as §1

Data set [1] concerns the target Matrix metalloproteinase-9 (Homo sapiens, UniProt P14780). As to the kind of experiment: Inhibition of MMP-9 (unknown origin) using 7-methoxycoumarin-4-yl)acetyl-Pro-Leu-Gly-Leu-(3-(2,4-dinitrophenyl)-L-2,3-diamino-propionyl)Ala-Arg-NH2 as substrate preincubated for 30 mins followed by substrate addition by fluorescence assay. In short, it runs like this:
as §1

Data set [2] deals with 72 kDa type IV collagenase (Homo sapiens, UniProt P08253). Put plainly: Inhibition of MMP-2 (unknown origin) using 7-methoxycoumarin-4-yl)acetyl-Pro-Leu-Gly-Leu-(3-(2,4-dinitrophenyl)-L-2,3-diamino-propionyl)Ala-Arg-NH2 as substrate preincubated for 30 mins followed by substrate addition by fluorescence assay. In short, it runs like this:
as §1

A further data set relates to Kidney. Put plainly: Biodistribution in wild type CD1 mouse kidney assessed as metabolite 3 at 11.1 MBq, iv measured at 30 mins by gamma counting-based HPLC analysis. The following applies: in vivo, 0.5 h. The format is ADME, organism-based. In short, it runs like this: (§2)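 About 11.1 MBq injected by tail vein (≤200 μL) into three mice, killed 30 min p.i. Tissues weighed and homogenized in 1% SDS/PBS, extracted with acetonitrile/acetic acid, frozen on dry ice, thawed, centrifuged 13000 rpm 8 min. Supernatants gamma-counted against a dose aliquot for %ID/g, then radio-HPLC on C18 (acetonitrile/water, 0.05% TFA).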

The subject of data set [3] is Mus musculus. Put plainly: Biodistribution in wild type CD1 mouse small intestine assessed as metabolite 1 at 11.1 MBq, iv measured at 30 mins by gamma counting-based HPLC analysis. The following applies: in vivo, 0.5 h. The format is ADME, organism-based. The procedure, abridged:
as §2

Data set [4] has as its system Mus musculus. As to the kind of experiment: Biodistribution in wild type CD1 mouse small intestine assessed as metabolite 5 at 11.1 MBq, iv measured at 30 mins by gamma counting-based HPLC analysis. The format is ADME, organism-based. The following applies: in vivo, 0.5 h. In short, it runs like this: as §2
A further data set relates to Serum. Put plainly: Metabolic stability in mouse serum at 5 MBq after 30 to 120 mins by radio-HPLC analysis. The format is ADME, cell-free. In short, it runs like this: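 PBS-formulated radioligand (20 μL, 5 MBq) added to 200 μL mouse serum at 37 °C. 20 μL samples taken at 10−120 min, quenched in MeOH/CH2Cl2 1:1 and centrifuged 2 min. Organic layer analysed by radio-HPLC, isocratic 35% CH3CN/water (0.1% TFA) for 13 min, then gradient.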

Data set [5] relates to Mus musculus. As to the kind of experiment: Biodistribution in wild type CD1 mouse small intestine assessed as metabolite 3 at 11.1 MBq, iv measured at 30 mins by gamma counting-based HPLC analysis. The following applies: in vivo, 0.5 h. The format is ADME, organism-based. In short, it runs like this: as §2
In another data set the test system is Muscle tissue. As to the kind of experiment: Biodistribution in […] mouse muscle at 250 kBq/g, iv after 90 to 120 mins by PET analysis. The format is ADME, organism-based. The following applies: in vivo. In short, it runs like this:
(§3)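 Tracer dosed at 250 kBq/g body weight as a tail-vein bolus (100 μL, flushed with 100 μL saline) into C57/Bl6 mice, then PET scanning on a submillimeter-resolution small-animal scanner. Time-activity curves were drawn for regions of interest as %ID; images cover frames up to 90−120 min p.i.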

Data set [6] is described as follows: 1-octanol-PBS buffer partition coefficient, log D of the compound at 20 kBq after 1 min by gamma counting analysis. The format is physicochemical.
For data set [7], the system named is Mus musculus. Put plainly: Biodistribution in wild type CD1 mouse gall bladder assessed as metabolite 4 at 11.1 MBq, iv measured at 30 mins by gamma counting-based HPLC analysis. The format is ADME, organism-based. The following applies: in vivo, 0.5 h. The procedure, abridged:
as §2

A further data set deals with Lung. As to the kind of experiment: Biodistribution in […] mouse lung at 250 kBq/g, iv after 90 to 120 mins by PET analysis. The class given is ADME, organism-based. The conditions noted are these: in vivo. The procedure, abridged:
as §3

Data set [8] has as its system Mus musculus. Put plainly: Biodistribution in wild type CD1 mouse gall bladder assessed as metabolite 2 at 11.1 MBq, iv measured at 30 mins by gamma counting-based HPLC analysis. The format is ADME, organism-based. The conditions noted are these: in vivo, 0.5 h. The procedure, abridged: as §2
Data set [9] concerns Mus musculus. As to the kind of experiment: Biodistribution in wild type CD1 mouse gall bladder assessed as metabolite 1 at 11.1 MBq, iv measured at 30 mins by gamma counting-based HPLC analysis. The following applies: in vivo, 0.5 h. The class given is ADME, organism-based. The procedure, abridged: as §2
The subject of data set [10] is Mus musculus. As to the kind of experiment: Biodistribution in […] mouse myocardium at 250 kBq/g, iv after 90 to 120 mins by PET analysis. The conditions noted are these: in vivo. The class given is ADME, organism-based. The procedure, abridged: as §3
Data set [11] concerns Mus musculus. As to the kind of experiment: Biodistribution in wild type CD1 mouse gall bladder assessed as metabolite 5 at 11.1 MBq, iv measured at 30 mins by gamma counting-based HPLC analysis. The format is ADME, organism-based. The conditions noted are these: in vivo, 0.5 h. In short, it runs like this: as §2
Another data set concerns Brain. Put plainly: Biodistribution in […] mouse brain at 250 kBq/g, iv after 90 to 120 mins by PET analysis. The following applies: in vivo. The format is ADME, organism-based. The procedure, abridged: as §3

Matrix metalloproteinase-9, sequence (P14780 whole entry): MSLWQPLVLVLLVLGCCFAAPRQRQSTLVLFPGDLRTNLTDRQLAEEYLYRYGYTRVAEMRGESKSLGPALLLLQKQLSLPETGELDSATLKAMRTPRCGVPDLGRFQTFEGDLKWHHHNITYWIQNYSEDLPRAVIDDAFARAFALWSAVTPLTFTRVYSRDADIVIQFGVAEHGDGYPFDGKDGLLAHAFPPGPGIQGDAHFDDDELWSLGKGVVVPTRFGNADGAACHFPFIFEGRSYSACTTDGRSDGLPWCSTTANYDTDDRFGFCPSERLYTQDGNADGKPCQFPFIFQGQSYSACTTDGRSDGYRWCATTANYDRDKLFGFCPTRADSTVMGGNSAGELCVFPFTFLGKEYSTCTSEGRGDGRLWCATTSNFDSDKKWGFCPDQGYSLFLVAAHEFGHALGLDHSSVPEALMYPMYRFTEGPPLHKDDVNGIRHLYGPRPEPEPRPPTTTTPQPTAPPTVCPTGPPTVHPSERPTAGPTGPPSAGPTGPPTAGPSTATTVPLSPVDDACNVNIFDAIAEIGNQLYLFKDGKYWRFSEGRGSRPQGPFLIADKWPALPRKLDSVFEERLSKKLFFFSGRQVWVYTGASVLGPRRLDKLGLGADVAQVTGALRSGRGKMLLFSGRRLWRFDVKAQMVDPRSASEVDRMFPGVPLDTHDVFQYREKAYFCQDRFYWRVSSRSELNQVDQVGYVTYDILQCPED
72 kDa type IV collagenase, sequence (P08253 whole entry): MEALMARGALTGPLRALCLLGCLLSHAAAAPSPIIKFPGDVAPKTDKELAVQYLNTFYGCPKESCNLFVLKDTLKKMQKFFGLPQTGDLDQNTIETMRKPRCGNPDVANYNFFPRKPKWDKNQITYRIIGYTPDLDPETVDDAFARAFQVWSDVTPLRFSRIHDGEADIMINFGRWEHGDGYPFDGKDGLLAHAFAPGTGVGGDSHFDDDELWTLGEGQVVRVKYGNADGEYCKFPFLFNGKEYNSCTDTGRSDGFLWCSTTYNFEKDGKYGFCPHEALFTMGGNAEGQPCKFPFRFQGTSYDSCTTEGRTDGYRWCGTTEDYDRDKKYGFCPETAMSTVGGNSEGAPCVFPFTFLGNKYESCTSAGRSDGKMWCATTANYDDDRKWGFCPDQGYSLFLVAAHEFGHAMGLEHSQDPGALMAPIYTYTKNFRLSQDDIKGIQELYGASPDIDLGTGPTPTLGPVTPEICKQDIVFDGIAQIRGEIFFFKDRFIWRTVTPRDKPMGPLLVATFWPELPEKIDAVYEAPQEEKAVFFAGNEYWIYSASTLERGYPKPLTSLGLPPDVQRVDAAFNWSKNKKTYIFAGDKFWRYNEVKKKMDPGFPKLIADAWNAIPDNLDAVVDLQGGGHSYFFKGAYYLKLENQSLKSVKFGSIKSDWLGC
Neutrophil collagenase, sequence (P22894 whole entry): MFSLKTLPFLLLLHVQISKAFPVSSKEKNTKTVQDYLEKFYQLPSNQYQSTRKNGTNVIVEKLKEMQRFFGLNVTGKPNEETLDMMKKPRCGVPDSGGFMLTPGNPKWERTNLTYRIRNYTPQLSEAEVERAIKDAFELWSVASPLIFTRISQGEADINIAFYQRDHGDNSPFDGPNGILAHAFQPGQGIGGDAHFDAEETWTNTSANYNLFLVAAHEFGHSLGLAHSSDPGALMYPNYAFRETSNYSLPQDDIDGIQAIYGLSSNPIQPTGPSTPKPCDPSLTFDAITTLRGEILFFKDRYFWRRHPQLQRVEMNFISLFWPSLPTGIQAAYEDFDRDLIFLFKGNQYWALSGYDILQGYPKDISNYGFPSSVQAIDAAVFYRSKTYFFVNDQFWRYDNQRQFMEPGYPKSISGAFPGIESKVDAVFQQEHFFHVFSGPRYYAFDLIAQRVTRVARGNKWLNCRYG

A word on the IC50: it is the concentration that inhibits the measured activity by half. Regarding `Cc1ccc(S(=O)(=O)N(CCN=[N+]=[N-])[C@@H](C(=O)NO)C(C)C)cc1`, the IC50 at Collagenase 3 is 1 nM; on Neutrophil collagenase, 1 nM; in data set [1] it was 4 nM; in data set [2], 4 nM.

In the case of `COc1ccc(S(=O)(=O)N(CCn2cc(CCCF)nn2)[C@@H](C(=O)NO)C(C)C)cc1`, the IC50 worked out at 0.05 nM against Collagenase 3, 0.4 nM on Neutrophil collagenase, 0.07 nM in [1] and 0.7 nM in data set [2].

For the compound `COc1ccc(S(=O)(=O)N(CCn2cc(CN(C)S(=O)(=O)c3ccc(F)cc3)nn2)[C@@H](C(=O)NO)C(C)C)cc1`, the IC50 on Collagenase 3 came to 1 nM; against Neutrophil collagenase it was 1 nM; in [1] it was 3 nM; in data set [2], 3 nM.

As for `CC(C)[C@H](C(=O)NO)N(Cc1cn(CCOCCOCCOCCF)nn1)S(=O)(=O)c1ccc(OCCF)cc1`, the concentration for half-maximal inhibition (IC50) at Collagenase 3 is 0.6 nM; against Neutrophil collagenase, 0.2 nM; in data set [1], 0.2 nM; in [2], 2 nM.

As for `Cc1ccc(S(=O)(=O)N(CCn2cc(COCCOCCOCCOCCOCCF)nn2)[C@@H](C(=O)NO)C(C)C)cc1`, the IC50 at Collagenase 3 is 0.1 nM; against Neutrophil collagenase it was 2 nM; in data set [1], 0.4 nM; in data set [2], 3 nM.

As usually defined, the logD is lipophilicity at a set pH, counting ionised and neutral species. Read a low logD as a more hydrophilic compound. As for `COc1ccc(S(=O)(=O)N(CCn2cc(CCC[18F])nn2)[C@@H](C(=O)NO)C(C)C)cc1`, the Drug uptake is 0.67 % ID/g in the data set on Kidney; 4.32 % ID/g with Mus musculus [3]; 2.47 % ID/g in the data set with Mus musculus [4]; 30.27 % ID/g with Mus musculus [5]; “Not Active” in the data set with Muscle tissue; 15.97 % ID/g with Mus musculus [7]. Further, the Drug uptake result in the data set with Lung was “Not Active”; with Mus musculus [8], 7.1 % ID/g; in the data set with Mus musculus [9] it was 6.21 % ID/g; in the data set with Mus musculus [10] it was “Not Active”; in the data set with Mus musculus [11], 3.55 % ID/g; with Brain it was “Not Active”. The Stability entry in the data set with Serum is “Stable”. Also, in data set [6], the pH-dependent lipophilicity (logD) at 1 min was 1.25.

As to `Cc1ccc(S(=O)(=O)N(CCn2cc(CCCCOc3cccnc3F)nn2)[C@@H](C(=O)NO)C(C)C)cc1`, the IC50 amounted to 3 nM against Collagenase 3, 4 nM on Neutrophil collagenase, 6 nM in data set [1] and 3 nM in [2].

Regarding `CC(C)[C@H](C(=O)NO)N(Cc1cn(CCOCCOCCOCCOc2cccnc2F)nn1)S(=O)(=O)c1ccc(OCCF)cc1`, the concentration for half-maximal inhibition (IC50) against Collagenase 3 turned out to be 0.3 nM; against Neutrophil collagenase it was 0.3 nM; in [1] it was 0.2 nM; in data set [2], 0.5 nM.

Take `CC(C)[C@H](C(=O)NO)N(Cc1cn(CCF)nn1)S(=O)(=O)c1ccc(OCCF)cc1`: the concentration for half-maximal inhibition (IC50) against Collagenase 3 came out at 0.7 nM; against Neutrophil collagenase it was 2 nM; in [1] it was 7 nM; in data set [2], 2 nM.

In the case of `CC(C)[C@H](C(=O)NO)N(CCn1cc(CN(C)S(=O)(=O)c2ccc(F)cc2)nn1)S(=O)(=O)c1ccc(OCCF)cc1`, the half-maximal inhibitory concentration (IC50) against Collagenase 3 was found to be 1 nM; on Neutrophil collagenase it was 5 nM; in data set [1], 11 nM; in data set [2], 9 nM.

On to `COc1ccc(S(=O)(=O)N(CCn2cc(CCCCOc3cccnc3F)nn2)[C@@H](C(=O)NO)C(C)C)cc1`, for which the IC50 against Collagenase 3 was 0.04 nM; on Neutrophil collagenase it was 0.5 nM; in data set [1], 0.3 nM; in data set [2], 0.9 nM.

Take `Cc1ccc(S(=O)(=O)N(CCn2cc(CCCF)nn2)[C@@H](C(=O)NO)C(C)C)cc1`: the IC50 stood at 0.3 nM at Collagenase 3, 0.9 nM on Neutrophil collagenase, 3 nM in [1] and 2 nM in data set [2].

Turning to `COc1ccc(S(=O)(=O)N(CCn2cc(CNS(=O)(=O)c3ccc(F)cc3)nn2)[C@@H](C(=O)NO)C(C)C)cc1`, the IC50 against Collagenase 3 amounted to 0.09 nM; against Neutrophil collagenase, 0.2 nM; in data set [1] it was 0.6 nM; in data set [2], 5 nM.

For the compound `COc1ccc(S(=O)(=O)N(CCn2cc(COCCOCCOCCOCCOCCF)nn2)[C@@H](C(=O)NO)C(C)C)cc1`, the IC50 was determined as 6 nM against Collagenase 3, 1 nM at Neutrophil collagenase, 2 nM in [1] and 4 nM in [2].

As for `CC(C)[C@H](C(=O)NO)N(CCn1cc(CCCCOc2cccnc2F)nn1)S(=O)(=O)c1ccc(OCCF)cc1`, the IC50 worked out at 0.07 nM at Collagenase 3, 0.05 nM against Neutrophil collagenase, 0.8 nM in [1] and 0.4 nM in data set [2].

Take `CC(C)[C@H](C(=O)NO)N(CCn1cc(COCCOCCOCCOCCOCCF)nn1)S(=O)(=O)c1ccc(OCCF)cc1`: the IC50 on Collagenase 3 worked out at 7 nM; against Neutrophil collagenase it was 35 nM; in data set [1], 10 nM; in data set [2] it was 5 nM.

`CC(C)[C@H](C(=O)NO)N(CCn1cc(CNS(=O)(=O)c2ccc(F)cc2)nn1)S(=O)(=O)c1ccc(OCCF)cc1`: the IC50 at Collagenase 3 stood at 0.1 nM; against Neutrophil collagenase, 0.7 nM; in [1] it was 3 nM; in data set [2] it was 4 nM.

Regarding `CC(C)[C@H](C(=O)NO)N(CCn1cc(CCCF)nn1)S(=O)(=O)c1ccc(OCCF)cc1`, the IC50 against Collagenase 3 was determined as 0.07 nM; against Neutrophil collagenase, 0.4 nM; in data set [1], 2 nM; in [2], 2 nM.

In the case of `COc1ccc(S(=O)(=O)N(CCN=[N+]=[N-])[C@@H](C(=O)NO)C(C)C)cc1`, the half-inhibitory concentration (IC50) at Collagenase 3 was 9 nM; against Neutrophil collagenase it was 2 nM; in [1] it was 6 nM; in [2], 0.9 nM.

In the case of `CC(C)[C@H](C(=O)NO)N(CCN=[N+]=[N-])S(=O)(=O)c1ccc(OCCF)cc1`, the half-maximal inhibitory concentration (IC50) came to 1 nM on Collagenase 3, 1 nM on Neutrophil collagenase, 4 nM in [1] and 4 nM in [2].
